Experimental data taken from ChEMBL document CHEMBL1671697, “Lipophilic bisphosphonates are potent inhibitors of Plasmodium liver-stage growth” (Antimicrob Agents Chemother, 2010).
Where “and” joins values, the source holds several entries; their conditions need not be identical. Identical values can stand only once. Calls of active or inactive are those of the source. No cut-off for these calls is given here.

Columns and labels:
Plasmodium berghei [1] = assay: Antimalarial activity against Plasmodium berghei NK65 infected in human HepG2 cells after 48 hrs by RT-PCR; format: functional, organism-based; settings: NK65, HepG2, 48 h
Outline: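 P. berghei NK65 sporozoites (10,000 per well) added to human HepG2 monolayers seeded the day before, in DMEM with 10% FBS, with compound diluted in PBS; 37°C, 5% CO2, 48 h. Medium and compound were renewed at 24 h. Parasite 18S rRNA copies were quantified by real-time PCR against a plasmid standard and expressed relative to untreated control. IC50 was obtained by nonlinear regression.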

[2] = Cytotoxicity against human HepG2 cells after 22 hrs; format: cell-based; settings: read-out: TC50
Outline: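 HepG2 cells were seeded at 70% confluence the day before treatment, then exposed to a range of inhibitor concentrations for 22 h at 37°C, 5% CO2. CellTiter One reagent was then added for 2 h more, and OD495 was read. IC50 (TC50) was fit by nonlinear regression of percent viable cells against concentration.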

Plasmodium berghei [3] = assay: (§1) Antiplasmodial activity against Plasmodium berghei NK65 infected in 12 wk old C57BL/6 mouse assessed as prepatent period at 2 mg/kg, ip administered once daily via a regimen of day 2, 1 pre-infection, on the day of infection followed by day 1 and 2 postinfection for 5 days by microscopic analysis; format: functional; settings: route intraperitoneal
Plasmodium falciparum [4] = assay: Antiplasmodial activity against chloroquine-sensitive Plasmodium falciparum 3D7 assessed as suppression of parasitemia by microscopic analysis
Plasmodium falciparum [5] = assay: Antiplasmodial activity against chloroquine-resistant Plasmodium falciparum W2mef assessed as suppression of parasitemia by microscopic analysis
[6] = Inhibition of Plasmodium vivax GGPPS
[7] = Inhibition of Plasmodium vivax FPPS
[8] = Partition coefficient, log P of the compound; format: physicochemical; settings: octanol/water
Plasmodium berghei [9] = assay: (§2) Antiplasmodial activity against 3000 Plasmodium berghei NK65 liver stage sporozoites infected in 12 wk old C57BL/6 mouse assessed as delay in prepatent period at 2 mg/kg, ip administered once daily via a regimen of day 2, 1 pre-infection, on the day of infection followed by day 1 and 2 postinfection for 5 days by microscopic analysis; format: functional; settings: route intraperitoneal
Outline: (§3)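 Mice were given compound i.p. once daily from 2 days before to 2 days after sporozoite challenge (5 doses). Challenge was 3,000 infectious P. berghei sporozoites. Parasitemia was followed by blood smear until 3–5%, then mice were sacrificed. Complete protection means no blood-stage parasites in smears; observation lasted 28 days.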

Plasmodium berghei [10] = assay: as §1, with “at 0.8” for “at 2”, “day 1, 2” for “day 1”, “and 3 days” for “and 2”, “[…]” for “for 5”; format: functional; settings: route intraperitoneal
Plasmodium berghei [11] = assay: as §2, with “at 0.8” for “at 2”; format: functional; settings: route intraperitoneal; outline: as §3
Plasmodium berghei [12] = assay: (§4) Antiplasmodial activity against Plasmodium berghei NK65 infected in 12 wk old BALB/c mouse assessed as prepatent period at 5 mg/kg, ip administered once daily via a regimen of day 2, 1 pre-infection, on the day of infection followed by day 1 and 2 postinfection […] by microscopic analysis; format: functional; settings: route intraperitoneal
Plasmodium berghei [13] = assay: Antiplasmodial activity against Plasmodium berghei NK65 infected in 12 wk old C57BL/6 mouse assessed as prepatent period at 0.5 mg/kg, ip administered once daily via a regimen of day 2, 1 pre-infection, on the day of infection followed by day 1 postinfection for 4 days by microscopic analysis; format: functional; settings: route intraperitoneal
Plasmodium berghei [14] = assay: (§5) Antiplasmodial activity against Plasmodium berghei NK65 infected in 12 wk old C57BL/6 mouse assessed as prepatent period at 1.5 mg/kg, ip administered once daily via a regimen of day 2, 1 pre-infection, on the day of infection followed by day 1 and 2 postinfection for 5 days by microscopic analysis; format: functional; settings: route intraperitoneal
Plasmodium berghei [15] = assay: as §5, with “against 5 X 10^6 blood stream” for “against”; format: functional; settings: route intraperitoneal
Outline: (§6)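 Mice, five per group, were dosed i.p. daily for 5 days and challenged on day 0 with 5 × 10^6 blood-stage P. berghei parasites. Parasitemia was monitored by blood smear, and the delay in prepatent period was recorded.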

Plasmodium berghei [16] = assay: as §5, with “activity against 5 X 10^6 blood stream Plasmodium berghei” for “activity against Plasmodium berghei”, “assessed as delay in prepatent period” for “assessed as prepatent period”; format: functional; settings: route intraperitoneal; outline: as §6
Plasmodium berghei [17] = assay: as §5, with “against 5 X 10^6 blood stream” for “against”, “parasitemia” for “prepatent period”; format: functional; settings: route intraperitoneal; outline: as §6
Plasmodium berghei [18] = assay: as §2, with “at 1.5” for “at 2”; format: functional; settings: route intraperitoneal; outline: as §3
Plasmodium berghei [19] = assay: Antiplasmodial activity against Plasmodium berghei NK65 infected in C57BL/6 mouse assessed as completed protection of mouse, ip administered once daily via a regimen of day 2, 1 pre-infection, on day of infection followed by a regimen of day 1 and 2 post infection for 5 days measured after 28 days; format: functional, organism-based; outline: as §3
Plasmodium berghei [20] = assay: Antiplasmodial activity against Plasmodium berghei NK65 infected in 14 wk old C57BL/6 mouse assessed as prepatent period at 5 mg/kg, ip administered once daily via a regimen of day 2, 1 pre-infection, on the day of infection followed by day 1 and 2 postinfection […] by microscopic analysis; format: functional, organism-based; design: dose 5 mg/kg
Plasmodium berghei [21] = assay: Antiplasmodial activity against Plasmodium berghei NK65 infected in 12 wk old C57BL/6 mouse assessed as prepatent period at 5 mg/kg, ip administered once daily via a regimen of day 2, 1 pre-infection, on the day of infection followed by day 1 and 2 postinfection for 5 days by microscopic analysis; format: functional; settings: route intraperitoneal
Plasmodium berghei [22] = assay: as §2, with “at 5” for “at 2”; format: functional; settings: route intraperitoneal; outline: as §3
Plasmodium berghei [23] = assay: Antiplasmodial activity against Plasmodium berghei NK65 infected in 12 wk old BALB/c mouse assessed as prepatent period at 20 mg/kg, ip administered once daily via regimen of 1 preinfection, on day of infection followed by regimen of 1 day post infection for 3 days by microscopic analysis; format: functional; settings: route intraperitoneal
Plasmodium berghei [24] = assay: Antiplasmodial activity against Plasmodium berghei NK65 infected in 12 wk old BALB/c mouse assessed as prepatent period at 5 mg/kg, ip administered once daily on the day of infection followed by day 1 postinfection for 2 days by microscopic analysis; format: functional; settings: route intraperitoneal
Plasmodium berghei [25] = assay: Antiplasmodial activity against Plasmodium berghei NK65 infected in 12 wk old BALB/c mouse assessed as prepatent period at 17 mg/kg, ip administered once daily on the day of infection followed by day 1 postinfection for 2 days by microscopic analysis; format: functional; settings: route intraperitoneal
Plasmodium berghei [26] = assay: as §1, with “in 8” for “in 12”, “at 20” for “at 2”, “day” for “day 2,”, “day 1, 2” for “day 1”, “and 3 days” for “and 2”, “[…]” for “for 5”; format: functional; settings: route intraperitoneal
Plasmodium berghei [27] = assay: Antiplasmodial activity against Plasmodium berghei NK65 infected in 8 wk old C57BL/6 mouse assessed as prepatent period at 20 mg/kg, ip administered once daily via regimen of […], on the day of infection followed by day 1 postinfection for 4 days by microscopic analysis; format: functional; settings: route intraperitoneal
Plasmodium berghei [28] = assay: Antiplasmodial activity against Plasmodium berghei NK65 infected in 12 wk old C57BL/6 mouse assessed as prepatent period at 20 mg/kg, ip administered once daily via a regimen of day 1 pre-infection, on the day of infection followed by day 1 postinfection for 3 days by microscopic analysis; format: functional; settings: route intraperitoneal
Plasmodium berghei [29] = assay: Antiplasmodial activity against Plasmodium berghei NK65 infected in 12 wk old C57BL/6 mouse assessed as prepatent period at 10 mg/kg, ip administered once daily via a regimen of day 2, 1 days pre-infection, on the day of infection followed by day 1 postinfection for 4 days by microscopic analysis; format: functional, organism-based; design: dose 10 mg/kg
Plasmodium berghei [30] = assay: Antiplasmodial activity against Plasmodium berghei NK65 infected in 12 wk old C57BL/6 mouse assessed as prepatent period at 10 mg/kg, ip administered once daily via a regimen of day 1 pre-infection, on the day of infection followed by day 1 postinfection for 3 days by microscopic analysis; format: functional, organism-based; design: dose 10 mg/kg
Plasmodium berghei [31] = assay: as §1, with “against 5 X 10^6 blood stream” for “against”, “at 20” for “at 2”; format: functional; settings: route intraperitoneal; outline: as §6
Plasmodium berghei [32] = assay: (§7) Antiplasmodial activity against 5 X 10^6 blood stream Plasmodium berghei NK65 infected in 12 wk old C57BL/6 mouse assessed as delay in prepatent period at 20 mg/kg, ip administered once daily via a regimen of day 2, 1 pre-infection, on the day of infection followed by day 1 and 2 postinfection for 5 days by microscopic analysis; format: functional; settings: route intraperitoneal; outline: as §6
Plasmodium berghei [33] = assay: as §7, with “parasitemia” for “delay in prepatent period”; format: functional; settings: route intraperitoneal; outline: as §6
Plasmodium berghei [34] = assay: as §2, with “at 20” for “at 2”; format: functional; settings: route intraperitoneal; outline: as §3
Plasmodium berghei [35] = assay: as §4, with “period assessed as complete suppression of parasitemia” for “period”, “at 20” for “at 5”; format: functional; settings: route intraperitoneal

Row | Compound | IC50 (Plasmodium berghei [1]) [µM] | CC50 at 22 h [2] [µM] | IC50 (Plasmodium falciparum [4]) [µM] | IC50 (Plasmodium falciparum [5]) [µM] | IC50 [6] [µM] | Ki [6] [µM] | IC50 [7] [µM] | Ki [7] [µM] | also measured
1 | CCCCCCCCCCN(C)CC(P(=O)(O)O)P(=O)(O)O | 8 | 1000 | 0.45 | 2.2 | 0.7 | 0.016 | 1.5 | 0.043 | Activity (Plasmodium berghei [3]): 9 days; logP ([8]; read-out: logP): -3.4; Activity (Plasmodium berghei [9]): 5 days
2 | CCCCCCCCN(C)CC(P(=O)(O)O)P(=O)(O)O | 8.8 | 1000 | 0.65 | 2 | 0.63 | 0.015 | 1.5 | 0.043 | Activity (Plasmodium berghei [10]): 7 days; logP [8]: -4.1; Activity (Plasmodium berghei [11]): 3 days
3 | CC[C@H](C)C(=O)O[C@H]1C[C@H](O)C=C2C=C[C@H](C)[C@H](CC[C@@H](O)C[C@@H](O)CC(=O)O)[C@H]21 [PRAVASTATIN SODIUM] | > 200 | – | – | – | – | – | – | – | –
4 | NCCC(O)(P(=O)(O)O)P(=O)(O)O [PAMIDRONIC ACID] | > 200 | – | – | – | – | – | – | – | –
5 | CCCCCCCCCCOc1ccc[n+](CC(P(=O)([O-])O)P(=O)(O)O)c1 (configuration not stated) | 10 | 2000 | 0.67 | 0.59 | 0.56 | 0.013 | 1.5 | 0.043 | Activity (Plasmodium berghei [12]): >28 days; Activity (Plasmodium berghei [13]): 3 days; Activity (Plasmodium berghei [14]): >28 days; Activity (Plasmodium berghei [15]): 5 days; Activity (Plasmodium berghei [16]): 4 days; Activity (Plasmodium berghei [17]): 0.01%; logP ([8]; read-out: logP): -1.2; Activity (Plasmodium berghei [18]): >28 days; Activity (Plasmodium berghei [19]): Active
6 | COC(=O)[C@H](CC(C)C)NC(=O)c1ccc(NC[C@@H](N)CS)cc1-c1cccc2ccccc12 | 30 | – | – | – | – | – | – | – | Activity (Plasmodium berghei [20]): inactive; Activity (Plasmodium berghei [21]): 4 days; Activity (Plasmodium berghei [22]): 0 days
7 | O=P(O)(O)C(O)(Cc1cccnc1)P(=O)(O)O [RISEDRONIC ACID] | 16 | 13000 | 1.2 | 1.4 | 1.1 | 0.024 | 1.7 | 0.048 | Activity (Plasmodium berghei [23]): 0.5 days; Activity (Plasmodium berghei [24]): 0.5 days; Activity (Plasmodium berghei [25]): 1 days; Activity (Plasmodium berghei [26]): 6 days; Activity (Plasmodium berghei [27]): 4 days; Activity (Plasmodium berghei [28]): 2.5 days; Activity (Plasmodium berghei [29]): inactive; Activity (Plasmodium berghei [30]): inactive; Activity (Plasmodium berghei [31]): 2 days; Activity (Plasmodium berghei [32]): 1 days; Activity (Plasmodium berghei [33]): 0.09%; logP [8]: -5.5; Activity (Plasmodium berghei [34]): 4 days; Activity (Plasmodium berghei [35]): 8 days and 3 days
